# Most compounds without a hit are left out; they make up all but 9.8% or so of the library.
# WT yeast gro inh = growth inhibition of WT yeast, mitochondrial fusion screen; mitochondrial fusion phenotypic screen, WT strain; inhibition, % at 10 µM; 2.1% of 190,000 active; in the data active = inhibition above about 58%; tested in S. cerevisiae
# Lmaj promast = Leishmania major promastigote growth inhibition | AID 1063 | 9% of 200,000 active | inhibition, % at 10 µM | Leishmania major promastigotes, resazurin fluorescence viability; in the data active = inhibition above about 50%;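 also: promastigotes grown with compound for 44 hours at 28 °C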
# m-calpain inh = blocks pig calpain II enzyme activity; 0.37% of 220,000 active; inhibition, % at 16 µM; purified calpain II, fluorogenic peptide substrate, 30 min;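 active = inhibition above about 50%, limit read from the data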
# PMI activator = increases human mannose-6-phosphate isomerase activity. P34949. 0.005% of 190,000 active. purified human PMI, coupled resazurin fluorescence, 20 min; stronger effect = higher value; 1 = vehicle control, 0 substrate-free wells. activation factor at 20 µM;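 active = activation factor of 2 or more at 20 µM, relative to plate controls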
# Rad51 HR inh = blocks human Rad51 in homologous recombination; Q06609; hRad51 DNA strand exchange, fluorescence dequenching; inhibition, % at 10 µM; 0.085% of 200,000 active;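 active = inhibition above 40% at the single screening dose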;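 also: 0% = DMSO control wells and 100% = blanks with heterologous ssDNA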
# Target sequence (Q06609 whole entry, looked up): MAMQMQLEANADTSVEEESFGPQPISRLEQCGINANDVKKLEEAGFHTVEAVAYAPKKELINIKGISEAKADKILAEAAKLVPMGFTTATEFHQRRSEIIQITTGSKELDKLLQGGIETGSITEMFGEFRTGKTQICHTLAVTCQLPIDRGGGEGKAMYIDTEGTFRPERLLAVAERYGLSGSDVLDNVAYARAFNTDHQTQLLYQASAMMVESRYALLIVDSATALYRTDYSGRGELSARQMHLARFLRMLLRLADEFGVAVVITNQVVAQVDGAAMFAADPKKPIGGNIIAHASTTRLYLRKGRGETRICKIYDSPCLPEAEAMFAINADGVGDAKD
#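 Test system: preformed human Rad51 ssDNA filaments; also added: Donor/quencher-labelled 47-bp dsDNA substrate; doses: 10 µM final, single point; times: 37 °C 15-min filament assembly, 30-min compound preincubation, 15-min exchange; detection: FRET fluorescence dequenching, excitation 485 nm, emission 520 nm; read-out basis: Fluorescence-based percent inhibition, control- and blank-normalised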
# PMI act satM6P = increases human PMI activity with near-saturating mannose 6-phosphate | P34949 | activation factor at 20 µM | 0.34% of 190,000 active | coupled PMI enzyme assay, resazurin fluorescence, 20 min; stronger effect = higher value; 1 = untreated enzyme, 0 = substrate-free blank;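 active = activation factor of 2 or more at 20 µM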
#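 Test system: human phosphomannose isomerase with PGI, G6PDH, diaphorase coupling enzymes; amount: 15 ng/mL PMI; incubation: enzyme reaction with compound 20 min at room temperature; technique: resorufin fluorescence (Ex 544/Em 590 nm) from resazurin via diaphorase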
# * = called active by the depositor; . = not tested or not shown.
SMILES,WT yeast gro inh,Lmaj promast,m-calpain inh,PMI activator,Rad51 HR inh,PMI act satM6P
COc1ccccc1COCC(O)CN(Cc1ccco1)Cc1ccccc1O (stereo not drawn),23.7,82.1*,37.9,0.9,-7.5,1
COC(=O)c1ccccc1S(=O)(=O)N1Cc2cc([N+](=O)[O-])ccc2Oc2ccccc21,29.3,85.9*,-14.5,0.9,3.5,0.9
Cc1ccc(Cl)cc1N1CCN(S(=O)(=O)c2cccc(S(=O)(=O)N3CCCC3)c2)CC1,10.6,60.8*,-44.7,0.9,1.3,0.9
O=C(NCc1cc(Br)cc(Br)c1OC(=O)c1ccccc1[N+](=O)[O-])c1ccccc1,39.4,-2.4,-14.7,0.9,3.4,0.9
Cc1nc2c3c(sc2c(=O)[nH]1)NC(=O)CC3c1ccccc1Cl (stereo not drawn),.,.,1.9,.,-26.1,.
Cc1ccc(C#CC[N+](C)(C)CC#Cc2ccccc2)cc1,6.7,100.1*,1.7,1.1,-7.2,1
COc1ccc(NC(=O)Nc2ccc(C)cc2OC(F)F)cc1OC,2.8,30.0,53.1*,0.8,3.7,0.8
CC1(C)S[C@@H]2C(C(=O)OCc3ccccc3)NC(=O)N2C1C(=O)OCc1ccccc1 (stereo partly drawn),.,.,.,.,-16.0,.
O=C(Nc1nc2ccccc2s1)c1ccc2c(c1)S(=O)(=O)c1ccccc1C2=O,4.6,2.8,7.0,1,.,0.9
CCOc1ccc(OCCN2CCCCC2)cc1,-8.0,0.6,-4.5,1.1,.,1.1
CC(=O)Nc1cc(C(F)(F)F)ccc1Oc1cccc(Br)c1,7.5,34.1,-17.9,1,8.0,1
CN(C)c1ccc(C2Nc3ccccc3C(=O)N2CCCN2CCOCC2)cc1 (stereo not drawn),.,.,-17.4,.,3.4,.
CS(=O)(=O)NCC(c1cccnc1)N1CCN(c2ccc(F)cc2)CC1 (stereo not drawn),11.1,44.7,17.1,1.1,5.1,1.1
COc1ccc(C2C(C#N)=C(N)N(Nc3ccccc3)C3=C2C(=O)CC(C)(C)C3)cc1C (stereo not drawn),-14.6,85.7*,-109.5,0.9,-6.2,0.9
O=C(CSCc1ccc(F)cc1)Nc1nc2c(s1)CCCC2,17.9,-1.9,4.5,0.9,66.0*,0.9
COc1cc(/C=N/Nc2nc(N3CCCC3)nc(N3CCCC3)n2)ccc1O,29.1,97.0*,-2.6,0.9,1.5,0.9
Cc1c(N=C2N=C(NC(=O)Nc3ccc(Cl)cc3)c3ccccc32)c(=O)n(-c2ccccc2)n1C,-5.7,-3.9,-10.0,1.1,-163.4,1.2
O=C(c1ccc2c(c1)OCCO2)N1CCN(c2ccc([N+](=O)[O-])cc2)CC1,2.4,1.8,7.1,0.9,-2.8,0.8
O=C(c1cc2c(s1)CCCC2)N1CCN(Cc2ccc3c(c2)OCO3)CC1,37.6,94.2*,5.4,0.9,2.6,0.8
Fc1ccc(Cn2nnnc2CN2CCN(C3CCCC3)CC2)cc1,7.1,94.0*,-1.1,1.1,6.7,1
OCc1ccnc2c(O)cccc12,52.5,99.9*,2.5,0.5,2.5,0.4
CC(C)Oc1ccc(N2CC(C(=O)NC3=NCCS3)CC2=O)cc1 (stereo not drawn),11.3,-5.1,20.4,1,-7.5,1.1
CC(C)CCn1nnnc1C(c1ccc(F)cc1)N1CCN(C(=O)c2ccco2)CC1 (stereo not drawn),10.9,55.0*,-5.7,1,0.9,1
O=[N+]([O-])c1cc(CSC2=NCCN2)ccc1O,.,.,-12.1,.,32.6,.
COc1cc2c(cc1OC)-c1cc3ccc4c(c3c[n+]1CC2)OCO4,60.0*,12.8,-117.1,0.8,-7.2,0.5
SMILES,WT yeast gro inh,Lmaj promast,m-calpain inh,PMI activator,Rad51 HR inh,PMI act satM6P
CCc1nc2c(c(=O)c3ccccc3n2C)c(=O)n1C1CCCCCC1,14.4,7.3,-20.0,1.1,5.6,1
COc1cccc(CNc2ncn[nH]2)c1OCc1ccc(F)cc1,-5.4,3.3,-9.6,1,2.0,1
COc1ccc(S(=O)(=O)Nc2cccc(F)c2)cc1C,17.6,65.4*,7.7,0.9,23.6,1
O=[N+]([O-])c1ccc(C[n+]2cccc3c4ccccc4ccc32)cc1,37.1,3.6,-213.2,1.2,2.2,1.1
COc1cccc(C2=CC(c3ccccc3)n3nnnc3N2)c1 (stereo not drawn),68.1*,44.5,62.6*,1.1,.,1.2
Cc1cc(C)c(S(=O)(=O)c2ccccc2)c(Cl)n1,-12.7,-5.2,5.5,0.9,4.6,0.9
Cc1cc(NC(=O)CCC(=O)N(CCC(C)C)CC(=O)NCC2CCCO2)no1 (stereo not drawn),-11.4,-9.4,4.7,1,2.1,1
O=C(c1cc(-c2ccccc2)nc2ccccc12)N1N=C(C(F)F)CC1(O)C(F)F (stereo not drawn),5.0,21.3,32.4,0.8,2.3,0.8
Cc1ccc(OCC(=O)N2CCN(c3nnc(-c4ccc(C)cc4)c4ccccc34)CC2)cc1,79.0*,30.3,6.6,0.9,5.3,0.9
Cc1ccc(C)c(NC(=S)N(Cc2ccco2)C(C)c2cccs2)c1 (stereo not drawn),69.1*,63.2*,23.2,1,38.3,1.1
O=C1C2C3C=CC(c4ccccc4)(C2C(=O)N1c1cccc(Cl)c1)C1C(=O)N(c2cccc(Cl)c2)C(=O)C31 (stereo not drawn),14.7,68.0*,-2.0,0.9,.,0.9
Cc1ccc(S(=O)(=O)N2CCCCC2)cc1NC(=O)COC(=O)C1=COCCO1,-0.6,0.5,-21.8,1.1,-1.3,1.1
COC(=O)c1ccc(N2C(=O)C3CC(C)=C(C)CC3C2=O)cc1 (stereo not drawn),-4.6,-1.9,59.4*,1.1,.,1
COc1ccc(-c2cc(C(F)(F)F)nc(S(C)(=O)=O)n2)cc1,-11.8,100.4*,-462.1,1,0.9,1
O=C1CCCC2=C1C(c1ccccc1)C1C(=O)c3ccccc3C1=N2 (stereo not drawn),10.4,62.2*,12.1,1,8.3,1.1
CC(NC(=O)Cn1c(=O)oc2cc(S(=O)(=O)N3CCCC3)ccc21)c1ccccc1 (stereo not drawn),-18.2,99.6*,2.7,1,-5.2,1
CCOc1ccc(NC(=S)Nc2cccc3cnccc23)cc1,58.1*,8.6,-2.2,0.4,7.9,0.4
O=C(NCc1ccccc1Cl)C(=O)NCC(c1ccco1)N1CCOCC1 (stereo not drawn),2.6,-2.1,-0.8,1.1,0.5,1
O=C(Nc1ccccc1N1CCOCC1)c1cccnc1,-11.4,-6.2,-25.6,1.1,-5.3,0.9
COc1ccc(/C=N/NC(=O)c2ccc(COc3ccccc3Cl)o2)cc1,1.6,-2.8,-223.2,1,.,1
O=S(=O)(NC1=NCCC1)c1ccc(F)cc1F,-3.4,-14.0,-9.0,1.1,-1.2,1
CC(C)(C(=O)Nc1nccs1)c1ccccc1,-9.4,8.1,-29.1,1.2,5.8,1.1
CC1CN(C2CCN(S(=O)(=O)c3ccccc3)CC2)CC(C)O1 (stereo not drawn),-33.0,80.7*,-13.9,1.2,1.8,1.1
O=C(NN(c1ccccc1)c1ccccc1)c1ccc([N+](=O)[O-])o1,-5.3,84.6*,10.2,1,.,1
Clc1ccc(OCCn2cnc3ccccc32)cc1,15.2,0.1,-13.9,0.9,9.0,1
COc1ccc(S(=O)(=O)NNC(=O)C(=O)NNc2ccccn2)cc1,.,.,6.6,.,6.3,.
OCCNCCNCc1ccc(-c2ccccc2)cc1,3.1,100.5*,-27.1,1.3,19.8,1.3

# From PubChem
